The subject of assay [1] is RAW264.7. Nature of the assay: Antiinflammatory activity against LPS induced mouse RAW264.7 cells assessed as decrease in cell viability at 10 to 20 uM relative to control. It counts as functional. Conditions: dose 10-20 µM. The essentials:
(§1)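 RAW 264.7 murine macrophages were seeded at 4 × 10^5 cells per mL and grown 24 h at 37 °C. They were then stimulated with 1 μg mL−1 LPS, with or without compound (DMSO-dissolved) at 10 and 20 μM, for 24 h. MTT was added for 2 h, formazan was dissolved in DMSO, and A570/620 was read. Controls were no inhibitor/no LPS and LPS alone, with comparisons made against LPS alone. Data are ≥3 biological replicates, mean ± SEM, one-way ANOVA with Dunnett.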

Assay [2] in a line: Induction of H2S release in PBS at pH 7.4 at 100 uM measured over 4 hrs by microplate reader based analysis. It counts as functional. The essentials: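 Compounds (DMSO-dissolved) were diluted to 100 μM final in phosphate buffer, pH 7.4, containing 1 mM L-cysteine. This was combined with a detection mix of N,N-dimethyl-1,4-phenylenediamine sulfate (20 mM) plus 1% w/v Zn(OAc)2, reacted with 30 mM FeCl3. A670 was read every 5 min until no meaningful increase was seen.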

Assay [3] has as its system RAW264.7. The experiment in a line: Cytotoxicity against mouse RAW264.7 cells assessed as cell viability at 10 to 20 uM measured after 24 hrs by MTT assay. The class given is functional, cell-based. Conditions: dose 10-20 µM. The essentials: as §1
On the technique in general: Tetrazolium dyes change colour on reduction, which living cells bring about.

The target of assay [4] is T1, Prostaglandin G/H synthase 2 (Homo sapiens, UniProt P35354).
T1 sequence (P35354 whole entry): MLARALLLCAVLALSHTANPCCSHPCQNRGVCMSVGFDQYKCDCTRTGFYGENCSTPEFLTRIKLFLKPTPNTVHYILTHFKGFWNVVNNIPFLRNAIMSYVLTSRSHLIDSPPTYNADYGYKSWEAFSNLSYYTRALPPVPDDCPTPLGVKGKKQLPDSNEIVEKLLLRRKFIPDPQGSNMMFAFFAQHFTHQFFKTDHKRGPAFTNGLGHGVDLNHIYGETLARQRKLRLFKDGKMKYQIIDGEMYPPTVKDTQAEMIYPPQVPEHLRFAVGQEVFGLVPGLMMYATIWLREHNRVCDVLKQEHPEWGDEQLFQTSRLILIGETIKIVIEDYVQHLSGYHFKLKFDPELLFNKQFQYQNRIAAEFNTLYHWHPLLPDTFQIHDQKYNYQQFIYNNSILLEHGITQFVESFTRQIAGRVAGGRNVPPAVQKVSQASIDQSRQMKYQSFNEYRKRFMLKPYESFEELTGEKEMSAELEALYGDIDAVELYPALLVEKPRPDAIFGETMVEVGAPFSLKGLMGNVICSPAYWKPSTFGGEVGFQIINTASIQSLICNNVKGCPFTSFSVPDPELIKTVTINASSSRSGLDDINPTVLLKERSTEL
Nature of the assay: Inhibition of human recombinant COX-2 using arachidonic acid as substrate at 10 uM preincubated for 10 mins followed by substrate addition and measured after 30 secs.

Here are results for nine compounds from ChEMBL document CHEMBL6177916, “Synthesis, in silico and bio-evaluation studies of new isothiocyanate derivatives with respect to COX inhibition and H2S release profiles” (RSC Med Chem, 2025).

Calls of active or inactive are those of the source. The rule behind the calls is not given here.

Regarding `OCCc1ccc(N=C=S)c(Br)c1`, the Activity in assay [1] was less than 80%; in assay [2], 35.5 µM. Moreover, the result in assay [3] was inactive.
With `CC(C)CC(=O)OCCc1ccc(N=C=S)cc1`, the Activity in assay [2] is 11.7 µM. Besides, the outcome in assay [3] was inactive.
On to `O=C(OCCc1ccc(N=C=S)cc1)c1ccc([N+](=O)[O-])cc1`, for which the Activity in assay [1] was less than 80%; in assay [2] it was 11.5 µM. For the same compound, in assay [3], the outcome was inactive.
Consider `O=C(OCCc1ccc(N=C=S)cc1)c1ccc(F)cc1`, for which the Activity in assay [2] worked out at 10.9 µM.
On to `OCCc1ccc(N=C=S)cc1`, for which the Activity in assay [1] was less than 80%; in assay [2], 36.8 µM. The outcome in assay [3] was inactive.
As to `N#Cc1cc(CCO)ccc1N=C=S`, the values for the Activity in assay [1] and in assay [2] were less than 80% and 35.7 µM, respectively. Moreover, the outcome in assay [3] was inactive.
For `O=C(OCCc1ccc(N=C=S)cc1)c1ccccc1` the same measures were less than 80%, 11.3 µM and “inactive”.
For `COc1ccc(C(=O)OCCc2ccc(N=C=S)cc2)cc1`, the Activity in assay [2] worked out at 11.2 µM. Also, the outcome in assay [3] was inactive.
With `C[S+]([O-])CCCCN=C=S` (configuration not stated) [SULFORAPHANE], in assay [2], the Activity is 43.5 µM. Moreover, in assay [4], the IC50 was 6.35 µM.

One may read the IC50 as the midpoint of a concentration-inhibition curve.
